The values below come from ChEMBL document CHEMBL2163200, “Synthesis, biological evaluation, and structure-activity relationships of novel substituted N-phenyl ureidobenzenesulfonate derivatives blocking cell cycle progression in S-phase and inducing DNA double-strand breaks” (J Med Chem, 2012).

In series [1] the test system is Jurkat. Nature of the series: Cell cycle arrest in human Jurkat E6-1 cells assessed as accumulation at S phase at 19 uM after 24 hrs by FACS flow cytometry. The class given is functional. In short, it runs like this: (§1)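 Jurkat E6 cells grown in RPMI 1640 with 10% FBS at 37 °C, 5% CO2. Compounds were serially diluted in medium starting 50% above the M21 IC50. 4.0 × 10^5 cells were exposed for 24 h, then washed and spiked with chicken red blood cells as internal standard. Cells were fixed in ice-cold ethanol, stained with 1 μg/mL DAPI on ice for 1 h, and phase distribution was read by flow cytometry. The control was 0.5% DMSO.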

For series [2], the system named is Jurkat. Nature of the series: Cell cycle arrest in human Jurkat E6-1 cells assessed as accumulation at G2/M phase at 19 uM after 24 hrs by FACS flow cytometry. The series is classed as functional. In short, it runs like this: as §1
In general terms: Flow cytometry measures light scatter and fluorescence of single cells or particles in a stream.

Another series deals with HT-29. Briefly: Cytotoxicity against human HT-29 cells after 48 hrs by SRB assay. The class given is functional, cell-based. The following applies: HT-29, 48 h. In short, it runs like this: (§2)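 NCI sulforhodamine B protocol. Cells were grown in high-glucose DMEM with 5% FBS and seeded per well at 4 × 10^3 (HT-29), 3.5 × 10^3 (M21) or 3 × 10^3 (MCF-7), then allowed 24 h to attach. Serial dilutions from 200 μM to 780 nM final were applied in DMSO <0.5% for 48 h. Cells were fixed with cold TCA (10% final) and stained with SRB, with absorbance read at 530–568 nm. Growth inhibition was computed against day-0 plates, giving the 50% inhibitory concentration. At least two experiments in triplicate, CV <10%.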

A further series concerns M21. Nature of the series: Cytotoxicity against human M21 cells after 48 hrs by SRB assay. The series is classed as functional, cell-based. Conditions: M21, 48 h. In short, it runs like this:
as §2
(Sulforhodamine B stains cellular protein and so reports cell mass.)

For another series, the system named is MCF7. Nature of the series: Cytotoxicity against human MCF7 cells after 48 hrs by SRB assay. The class given is functional, cell-based. Conditions: MCF7, 48 h. In short, it runs like this: as §2
Series [3] relates to Jurkat. Nature of the series: Cell cycle arrest in human Jurkat E6-1 cells assessed as accumulation at G0/G1 phase at 19 uM after 24 hrs by FACS flow cytometry. The series is classed as functional. In short, it runs like this: (§3)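 Jurkat E6 cells cultured in RPMI 1640 with 10% FBS at 37 °C, 5% CO2. Compounds serially diluted in medium, starting 50% above the M21 IC50. 4.0 × 10^5 cells were exposed for 24 h. Cells were washed with PBS, chicken red blood cells added as internal standard, and fixed in ice-cold EtOH. After 1 h on ice in PBS with 1 μg/mL DAPI, phase distribution was read by flow cytometry. DMSO-treated cells served as control.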

For series [4], the system named is Jurkat. Nature of the series: Cell cycle arrest in human Jurkat E6-1 cells assessed as accumulation at S phase at 23 uM after 24 hrs by FACS flow cytometry. The class given is functional. In short, it runs like this: as §1
The subject of series [5] is Jurkat. Nature of the series: Cell cycle arrest in human Jurkat E6-1 cells assessed as accumulation at G2/M phase at 23 uM after 24 hrs by FACS flow cytometry. The series is classed as functional. In short, it runs like this:
as §1

In series [6] the test system is Jurkat. Briefly: Cell cycle arrest in human Jurkat E6-1 cells assessed as accumulation at G0/G1 phase at 23 uM after 24 hrs by FACS flow cytometry. The class given is functional. In short, it runs like this:
as §3

In series [7] the test system is Jurkat. Nature of the series: Cell cycle arrest in human Jurkat E6-1 cells assessed as accumulation at G0/G1 phase at 74 uM after 24 hrs by FACS flow cytometry. The series is classed as functional. In short, it runs like this:
as §3

The subject of series [8] is Jurkat. Briefly: Cell cycle arrest in human Jurkat E6-1 cells assessed as accumulation at S phase at 74 uM after 24 hrs by FACS flow cytometry. The series is classed as functional. In short, it runs like this:
(§4)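 Jurkat E6 T-lymphoblasts in RPMI 1640 with 10% FBS, 37 °C, 5% CO2. […] Chicken red blood cells were added as internal standard. Cells were fixed in ice-cold EtOH and stained with 1 μg/mL DAPI on ice for 1 h before flow cytometry of phase distribution. Vehicle control was 0.5% DMSO.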

The subject of series [9] is Jurkat. Nature of the series: Cell cycle arrest in human Jurkat E6-1 cells assessed as accumulation at G2/M phase at 74 uM after 24 hrs by FACS flow cytometry. The series is classed as functional. In short, it runs like this: as §1
Series [10] has as its system Jurkat. Nature of the series: Cell cycle arrest in human Jurkat E6-1 cells assessed as accumulation at S phase at 200 uM after 24 hrs by FACS flow cytometry. The series is classed as functional. In short, it runs like this: as §1
For series [11], the system named is Jurkat. Nature of the series: Cell cycle arrest in human Jurkat E6-1 cells assessed as accumulation at G2/M phase at 200 uM after 24 hrs by FACS flow cytometry. The series is classed as functional. In short, it runs like this: as §1
Series [12] relates to Jurkat. Briefly: Cell cycle arrest in human Jurkat E6-1 cells assessed as accumulation at G0/G1 phase at 200 uM after 24 hrs by FACS flow cytometry. The series is classed as functional. In short, it runs like this: as §3
The subject of the next series is HT-1080. Nature of the series: Antitumor activity against human HT1080 cells xenografted in chicken chorioallantoic membrane assessed as inhibition of tumor growth at 1 ug per egg, iv administered on day 11 measured on day 17 by CAM assay. The class given is functional. In short, it runs like this:
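HT-1080 fibrosarcoma cells (3.5 × 105/egg) were applied onto freshly exposed CAM of fertilized chicken eggs. On day 11, drug from a DMSO stock was diluted in Cremophor EL/99% ethanol/PBS (1/1/14 v/v) and 100 μL was injected into a vein under the CAM. Groups of 10–12 eggs were kept to day 17, embryos were euthanized at 4 °C for ≥4 h, and tumor wet weight was recorded.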

Series [13] is described as follows: Toxicity in fertilized chicken embryo assessed as mortality rate at 1 ug per egg, iv administered on day 11 measured on day 17 by CAM assay. The series is classed as organism-based, Gallus gallus. Conditions: in vivo, read-out: Activity. In short, it runs like this: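 Fertilized chicken eggs grafted on the CAM with HT-1080 cells (3.5 × 105/egg) received a 100 μL intravenous injection under the CAM on day 11. The drug was diluted in Cremophor EL/99% ethanol/PBS (1/1/14 v/v). Groups held 10–12 eggs and were incubated until day 17, when dead embryos and signs of toxicity were counted per group.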

Series [14] relates to Jurkat. Briefly: Cell cycle arrest in human Jurkat E6-1 cells assessed as accumulation at G0/G1 phase at 30 uM after 24 hrs by FACS flow cytometry. The class given is functional. In short, it runs like this:
as §3

Series [15] has as its system Jurkat. Nature of the series: Cell cycle arrest in human Jurkat E6-1 cells assessed as accumulation at S phase at 30 uM after 24 hrs by FACS flow cytometry. The class given is functional. In short, it runs like this: as §4
Series [16] has as its system Jurkat. Briefly: Cell cycle arrest in human Jurkat E6-1 cells assessed as accumulation at G2/M phase at 30 uM after 24 hrs by FACS flow cytometry. The series is classed as functional. In short, it runs like this: as §1

`Cc1ccc(OS(=O)(=O)c2ccc(NC(=O)NCCCl)cc2)cc1`: the Activity in the series on Jurkat [1] was found to be 57%; with Jurkat [2], 11%; with Jurkat [3] it was 32%. Further, the IC50 (in general, the concentration that gives 50% inhibition) in the series on HT-29 worked out at 30 µM; in the series with M21, 21 µM; in the series on MCF7, 33 µM.
For the compound `CCCc1ccccc1OS(=O)(=O)c1cccc(NC(=O)NCC)c1`, the Activity in the series on Jurkat [4] is given as 44%; in the series on Jurkat [5], 10%; with Jurkat [6], 46%. This compound also had an IC50 with M21 of 25 µM.
`CCNC(=O)Nc1cccc(S(=O)(=O)Nc2ccccc2C)c1`: the Activity is reported as 46% in the series on Jurkat [7], 34% in the series on Jurkat [8] and 20% in the series on Jurkat [9]. In addition, the values for the IC50 in the series with HT-29, with M21 and in the series with MCF7 were 102 µM, 131 µM and 108 µM, respectively.
Consider `CCc1ccccc1NS(=O)(=O)c1ccc(NC(=O)NCCCCl)cc1`, for which the figures for the Activity with Jurkat [10], in the series with Jurkat [11] and in the series on Jurkat [12] were 39%, 16% and 45%, respectively. Moreover, the concentration for half-maximal inhibition (IC50) in the series with HT-29, in the series on M21 and with MCF7 was greater than 200 µM each time.
For the compound `Cc1ccccc1NS(=O)(=O)c1ccc(NC(=O)NCCCCl)cc1`, the Activity in the series on Jurkat [10] is 38%; with Jurkat [11] it was 15%; in the series with Jurkat [12], 47%. The IC50 is 64 µM in the series on HT-29, greater than 200 µM with M21 and greater than 200 µM in the series with MCF7.
As to `CCc1ccccc1OS(=O)(=O)c1cccc(NC(=O)NCCCl)c1`, the results for the IC50 in the series with HT-29, with M21 and with MCF7 were 4.3 µM, 4.8 µM and 5.3 µM, respectively.
`COc1ccc(/C=C\c2cc(OC)c(OC)c(OC)c2)cc1O` [COMBRETASTATIN A4]: the TGI – broadly, the reduction of tumour growth relative to the control group – with HT-1080 was found to be 49%. Also, the mortality at 6 days in [13] was 21%.
For the compound `CCCc1ccccc1NS(=O)(=O)c1ccc(NC(=O)NCC)cc1`, the Activity in the series with Jurkat [14] turned out to be 19%; with Jurkat [15] it was 35%; with Jurkat [16], 46%. Besides, the IC50 in the series with HT-29 turned out to be 32 µM; in the series with M21 it was 41 µM; with MCF7, 37 µM.
